# Experimental data: ChEMBL document CHEMBL1135613, “Soluble tetraarylporphyrin-platinum conjugates as cytotoxic and phototoxic antitumor agents” (J Med Chem, 2002)
# What was measured:
# Format in all cases: cell-based
# Details in all cases: human
# [1] = system: TCC-SUP; experiment: Cytotoxicity of compound in dark was determined at 1 uM in TCC-SUP transitional bladder cancer cells; No statistically significant cytotoxicity
# [2] = system: TCC-SUP; experiment: Cytotoxicity of compound in light was determined at 1 uM in TCC-SUP transitional bladder cancer cells; Marked light-induced toxicity
# [3] = system: TCC-SUP; experiment: Cytotoxicity of compound was determined from treated to that of control TCC-SUP cells
# In short: (§1)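 Kinetic (multiple-point) chemosensitivity assay: TCC-SUP cells (passage 56) seeded in microplates, drug added after 48 h at 1, 5 and 10 µM from 10 mM stocks, 0.1% (v/v) final solvent. Medium left unchanged; growth followed by absorbance at 578 nm up to 144 h. T/C corr. = (T−C0)/(C−C0)×100; cytocidal effect = (C0−T)/C0×100 when T<C0.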
# [4] = system: TCC-SUP; experiment: Cytotoxicity of compound in dark was determined at 10 uM in TCC-SUP transitional bladder cancer cells; No statistically significant cytotoxicity
# [5] = system: TCC-SUP; experiment: Cytotoxicity of compound in dark was determined at 5 uM in TCC-SUP transitional bladder cancer cells; No statistically significant cytotoxicity
# [6] = system: TCC-SUP; experiment: Photoxicity of compound in light was determined at 1 uM in TCC-SUP transitional bladder cancer cells; Marked light-induced toxicity
# [7] = system: TCC-SUP; experiment: Cytotoxicity of compound was determined from treated to that of control on the proliferation of TCC-SUP cells at 1 uM; in short: as §1
# [8] = system: TCC-SUP; experiment: Cytocidal of compound was determined from 10 uM in TCC-SUP cells incubated for 144 hr; in short: as §1
# [9] = system: TCC-SUP; experiment: Cytotoxicity of compound was determined from treated to that of control on the proliferation of TCC-SUP cells at 5 uM; in short: as §1
compound,measurement,setting,value
COCCOCCOc1ccc(-c2c3nc(c(-c4ccc(OCCOCCOC)cc4)c4ccc([nH]4)c(-c4ccc(OC(C(=O)O)C(=O)O)cc4)c4nc(c(-c5ccc(OCCOCCOC)cc5)c5ccc2[nH]5)C=C4)C=C3)cc1,Cytotoxicity,[1],No effect
same,Cytotoxicity,[2],Marked light-induced toxicity
same,T/C corr,[3],37%
COCCOCCOCCOCCOCCOCCOCCOCCOCCOCCOCCOCCOCCOCCOCCOCCOCCOc1ccc(-c2c3nc(c(-c4ccc(OCCOCCOCCOCCOCCOCCOCCOCCOCCOCCOCCOCCOCCOCCOCCOCCOCCOC)cc4)c4ccc([nH]4)c(-c4ccc(OC(C(=O)O)C(=O)O)cc4)c4nc(c(-c5ccc(OCCOCCOCCOCCOCCOCCOCCOCCOCCOCCOCCOCCOCCOCCOCCOCCOCCOC)cc5)c5ccc2[nH]5)C=C4)C=C3)cc1,Cytotoxicity,[4],No effect
COCCOCCOCCOc1ccc(-c2c3nc(c(-c4ccc(OCCOCCOCCOC)cc4)c4ccc([nH]4)c(-c4ccc(OC(C(=O)O)C(=O)O)cc4)c4nc(c(-c5ccc(OCCOCCOCCOC)cc5)c5ccc2[nH]5)C=C4)C=C3)cc1,Cytotoxicity,[5],No effect
same,Cytotoxicity,[6],Marked light-induced toxicity
same,T/C corr,[3],37%
"Diammine[2-(4-{10,15,20-tris[4-(1,4,7,10-tetraoxaundecyl)phenyl]porphyrin-5-yl}phenoxy)malonato]platinum-(II)",T/C corr,[7],26.2%
same,Cytocidal effect,[8],17.1%
same,T/C corr,[9],2.8%
